# In the library only some 2% were active in any assay of this set; here they are far more common.
# CHOP UPR activ: activators of apoptotic arm of unfolded protein response (CHOP); 330,000 compounds, 0.34% hits; activation, % at 10 µM; CHO-CHOP luciferase reporter, UPR activation, luminescence; percent of tunicamycin response over DMSO baseline;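 active = at 10 µM dose, activation of 40% or more, normalized to positive control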
#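 System: CHO-CHOP luciferase reporter cell line; amount: 500 cells/well; buffer or medium: F12 medium containing 10% fetal bovine serum; incubation: 6 h compound exposure at 37 °C after overnight seeding; measured by: luciferase luminescence after 10 min with Steady-Glo reagent; evaluation: % reporter activation, DMSO baseline versus tunicamycin full activation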
# MC4R antag cAMP: human MC4R antagonism in cAMP assay. MC4R-expressing cells, MTII-stimulated cAMP, LANCE TR-FRET. inhibition, % at 6.5 µM. 360,000 compounds, 0.48% hits. AID 540295;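 active = inhibition above its plate's cutoff, the mean of tested wells on that plate plus 3 SD, cut at about 29% in these data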
# Target sequence (P32245 whole entry, looked up): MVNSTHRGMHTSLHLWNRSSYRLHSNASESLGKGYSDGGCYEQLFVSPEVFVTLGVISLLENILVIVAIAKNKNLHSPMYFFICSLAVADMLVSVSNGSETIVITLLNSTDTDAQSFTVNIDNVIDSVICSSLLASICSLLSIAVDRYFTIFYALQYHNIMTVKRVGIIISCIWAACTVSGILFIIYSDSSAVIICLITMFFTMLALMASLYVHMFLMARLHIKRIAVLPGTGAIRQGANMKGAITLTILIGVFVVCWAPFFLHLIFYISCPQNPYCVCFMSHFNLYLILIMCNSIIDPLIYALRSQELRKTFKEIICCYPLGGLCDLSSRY
#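 Assay system: U2OS-MC4R stable cell line; Also added: Melanotan II; Technique: Eu-cAMP/anti-cAMP TR-FRET, emission 671 nm; Times: 30-min compound, 1-h challenge, 1-h detection, room temperature.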
# UPR XBP1 act: activators of adaptive arm of unfolded protein response (XBP1); CHO-XBP1 luciferase reporter, IRE1-XBP1 UPR activation, luminescence; percent of tunicamycin response, DMSO as zero; activation, % at 20 µM; 330,000 compounds, 0.33% hits;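 active = versus positive control, 20 µM dose yields 30% or more activation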
#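 Material: CHO cell line with stable XBP1 luciferase reporter; buffer or medium: F12 medium containing 10% fetal bovine serum; compound: single point, 20 µM final compound, 1% DMSO; incubation: 6 h treatment, 37 °C; measured by: glow luminescence from Steady-Glo reagent; evaluation: activation, % of tunicamycin; control set: tunicamycin high, DMSO low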
# MC4R ag barr: activates human MC4R beta-arrestin recruitment. U2OS MC4R beta-arrestin complementation, luminescence; percent of melanotan II response, DMSO zero. 360,000 compounds, 0.98% hits. AID 540308. activation, % at 8.9 µM. P32245;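 active = activation above a per-plate cutoff, the mean activation of sample wells on that plate plus 3 SD, cut at about 8% in these data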
# Bfl-1 A1 inh: inhibitors of the anti-apoptotic protein A1, read as caspase activation | 330,000 compounds, 0.066% hits | MEF A1-2A-BIM cells, Caspase-Glo 3/7 luminescence, 3 h; percent of clofoctol response, vehicle zero | AID 2462 | caspase activation, % (test concentration not listed);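 active = over half of replicate activation scores above 10%, or exactly half above 10 with the replicate mean above 10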
# A number is an active result; – = inactive; · = not tested or not shown.
SMILES,CHOP UPR activ,MC4R antag cAMP,UPR XBP1 act,MC4R ag barr,Bfl-1 A1 inh
CCCn1c(=O)[nH]c(=O)c2c1nc(-c1ccc(OC(F)(F)C(F)C(F)(F)F)cc1)n2CCOC (centres undefined),–,–,–,10.0,–
O=C1C=CC(=O)N1c1ccc2c(c1)Cc1cc(F)ccc1-2,·,32,·,–,·
COc1ccccc1-c1ccc2c(c1)C(C)(Cc1ccc(OC(F)(F)F)cc1)C(=O)N2 (centres undefined),·,–,·,–,·
COCOCCn1cc(CN2CCS(=O)(=O)N(Cc3ccc(-c4ccc(Cl)c(Cl)c4)cc3)C(C)C2=O)nn1 (centres undefined),·,–,·,–,·
CN(C)CCCNc1cc(C(C)(C)C)nc2c(-c3ccc(Cl)cc3)cnn12,–,–,–,8.3,–
O=C(Cn1c(=O)oc2cc(S(=O)(=O)N3CCCCC3)ccc21)N1CCc2ccccc21,–,–,35.4,–,–
CCS(=O)(=O)N1CCN(C(=O)c2ccc3nc(C)c(N(C)C(=O)CCc4ccccc4)n3c2)CC1,·,–,·,–,·
Cc1nn(CC(=O)OCC(=O)NCCc2ccc(S(N)(=O)=O)cc2)c(C)c1[N+](=O)[O-],–,–,–,–,–
NS(=O)(=O)c1cccc(NC(=O)c2cncc(Br)c2)c1,–,–,–,–,–
Cc1cccc2c1NC(=O)C2(c1ccc(O)cc1)c1ccc(O)cc1,–,–,–,86.8,–
CCOC(=O)c1c(C)[nH]c(C(=O)COC(=O)c2oc3ccccc3c2C)c1C,–,–,–,8.3,–
Cn1ncc2c(O/N=C(\N)c3ccc(C(C)(C)C)cc3)ncnc21,–,–,–,36,–
COc1ccc(-c2nc3ccccn3c2NCc2ccc3c(c2)OCO3)cc1,–,–,–,–,–
CC(=O)n1cc(N(C(=O)CCl)c2ccccc2)c2ccccc21,–,–,–,17,–
Cc1ccc(C(=O)CC(Nc2ccc(F)cc2)c2ccccc2)cc1 (centres undefined),–,–,–,8.9,–
Cc1ccc(C)c(C(O)c2ncc(-c3cccc(C(F)(F)F)c3)[nH]2)c1 (centres undefined),·,–,·,–,·
CC(=O)n1cc(N(C(=O)CCl)c2ccc([N+](=O)[O-])cc2)c2ccccc21,–,32.4,–,–,–
COc1ccc(C(=O)Oc2ccc3oc(=O)sc3c2)cc1,–,–,–,13.4,–
COc1ccccc1OCCOc1ccc(/C=C2/C(=N)N3OC(C)=CC3=NC2=O)cc1OC,–,–,–,18.8,–
Cc1ccc(OCCC(=O)Nc2ccccc2C(=O)NC2CC2)cc1,–,–,–,–,–
S=C(N/N=C/c1ccc(Cl)c(Cl)c1)Nc1ccccc1Cl,–,–,–,9.3,–
NC(c1csc(Nc2cc(NCCCO)ncn2)n1)c1ccccc1Cl (centres undefined),·,–,·,–,·
O=C(O)CCC(=O)N1N=C(c2c(-c3ccccc3)c3cc(Cl)ccc3[nH]c2=O)CC1c1cccs1 (centres undefined),–,–,–,–,–
CC(C(=O)Nc1nc(-c2ccc(F)cc2)cs1)N1C(=O)C2CC=CCC2C1=O (centres undefined),–,–,–,–,–
Cc1cc(C(=O)N2CCC2(C)C(=O)NS(=O)(=O)c2ccccc2Cl)nn1C (centres undefined),·,–,·,–,·
SMILES,CHOP UPR activ,MC4R antag cAMP,UPR XBP1 act,MC4R ag barr,Bfl-1 A1 inh
CC(C)CC(N)c1csc(NC(=O)Nc2ccccc2Cc2ccccc2)n1 (centres undefined),·,–,·,–,·
Cc1nc2nc(C)c(C)nc2nc1C,·,–,·,–,·
CCOC(=O)c1c(C)[nH]c(C(=O)COC(=O)c2oc3ccc(OC)cc3c2C)c1C,–,–,–,–,–
O=C(CSc1nnc2ccc(-c3ccc(F)cc3)nn12)N1CCCC1,–,33,–,–,–
COc1ccc(C(C(=O)NC2CCCCC2)N(C(=O)CCl)c2cccc(Cl)c2)cc1 (centres undefined),·,–,·,25.1,–
COc1cccc(OCCn2c(C)c(/C=N/n3cnnc3)c3ccccc32)c1,–,–,–,9.7,–
O=C(CN(c1ccc(Cl)cc1)S(=O)(=O)c1ccccc1)N1CCN(c2ccccc2)CC1,–,–,–,9.1,–
Cc1c(Br)c([N+](=O)[O-])nn1CC(=O)Nc1ccccn1,–,–,–,–,–
Cc1sc(NC(=O)CSc2nnc3scc(-c4ccccc4)n23)c(C#N)c1C,–,–,–,15.7,–
O=C1C(Cc2ccccc2)S/C(=N/N=C/c2ccco2)N1c1ccccc1 (centres undefined),–,–,–,8.4,–
CC(=O)Nc1ccc(C(=O)N2CCCC(c3cc(C(=O)NCc4ccc(F)cc4)no3)C2)cc1 (centres undefined),·,–,·,–,·
O=C(COC(=O)c1ccc(O)cc1)Nc1ccc(N2CCCCC2)cc1,–,–,–,–,–
CCN(CC(=O)Nc1ccc(NC(C)=O)cc1)C(=O)/C=C/c1cn(-c2ccccc2)nc1-c1ccc(C)cc1,–,–,–,–,–
CCOc1ccc(Cl)cc1-c1cc(C(=O)NCc2cccc(C(F)(F)F)c2)[nH]n1,·,–,·,–,·
Cc1ccc(CNc2ccc([N+](=O)[O-])cc2C(N)=O)cc1,–,–,–,–,–
O=C(NC(=S)Nc1ccccc1N1CCCCC1)c1ccccc1,–,–,–,9.1,–
COc1cccc(-c2sc3ccc(OC)cc3c2-c2ccc(OCCN(C)C)cc2)c1,–,–,–,10.2,–
CCCC(=O)N1CCC1(C)C(=O)Nc1ccc2nccnc2c1 (centres undefined),·,–,·,–,·
CCOC(=O)c1[nH]c(C)c(C(=O)OCC(=O)N(C)C2CCS(=O)(=O)C2)c1C (centres undefined),–,–,–,8.3,–
O=C(CCl)N(c1ccccc1)c1c[nH]c2ccccc12,–,–,–,19,–
O=C(O)Cn1nncc1-c1ccc(C(F)(F)F)cc1,·,–,·,–,·
O=C(CSc1nc(-c2ccco2)cc(C(F)(F)F)n1)Nc1ccccc1C(F)(F)F,–,–,–,9.4,–
CC1(C(=O)NS(=O)(=O)c2cccc(F)c2)CCN1C(=O)CC1CCCC1 (centres undefined),·,–,·,–,·
COc1cccc(C(NC(C)=O)c2nc(-c3csc4ccccc34)cs2)c1 (centres undefined),·,–,·,–,·
CCc1nc2ccc(C(=O)Nc3ccc4c(c3)OCC(=O)N4)cn2c1N(C)C(=O)C1CCCCC1,·,–,·,–,·
SMILES,CHOP UPR activ,MC4R antag cAMP,UPR XBP1 act,MC4R ag barr,Bfl-1 A1 inh
CC(C)CNC(=O)COC(=O)c1ccc2c(c1)C(=O)N(Cc1ccco1)C2=O,–,–,–,–,–
Cc1c(C(=O)NCc2ccccc2C(F)(F)F)sc(=O)n1Cc1ccc(F)cc1,·,–,·,–,·
CCC(CC)C(=O)N(C)c1c(C)nc2c(OCc3ccc(C#N)cc3)cccn12,·,–,·,–,·
O=C(COC(=O)c1ccc(S(=O)(=O)N2CCCC2)cc1)Nc1cccc(Br)c1,–,–,–,–,–
COc1ccc(COc2ccsc2C(=O)Nc2ccc(Cl)cc2)cc1,–,–,–,8.7,–
COCCNC(=S)NC(=O)CC12CC3CC(CC(C3)C1)C2,–,–,–,8.3,–
CCN1CCN(Cc2c(O)ccc3c2O/C(=C\c2ccccc2)C3=O)CC1,–,–,–,–,–
OC1(c2cccc(C(F)(F)F)c2)CCN(c2ccc(-c3ccccc3)nn2)CC1,–,–,–,9.2,–
